Laboratory results from ChEMBL document CHEMBL3621175, “Second generation 2-aminoimidazole based advanced glycation end product inhibitors and breakers” (Bioorg Med Chem Lett, 2015).
Activity calls are given as the source filed them. The rule behind the calls is not given here.

What was measured:
[1] = Induction of breaking of pre-formed carboxymethyl lysine-enriched advanced glycation end product formation using BSA and glyoxylic acid assessed as increase in primary amine content at 400 uM after 24 hrs by TNBSA assay relative to 4,4'-(butane-1,4-diyl)bis(1H-imidazol-2-amine) dihydrochloride
[2] = Inhibition of advanced glycation end product formation assessed as protection of reactive primary amines by measuring increase in primary amine level at 100 uM incubated for 7 days using BSA and glycolaldehyde by TNBSA assay; assay type: physicochemical; details: 168 h
How it was run: (§1)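 BSA was modified with glycolaldehyde in the presence of 2-AIs. Total primary amines were quantified by TNBSA, independent of fluorescence. Protection appears as preserved free amines relative to GO-modified BSA, with basal free-amine level of BSA before GO/2-AI treatment as reference. DMSO and PBS served as vehicle controls, with aminoguanidine as comparator.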

[3] = Induction of breaking of pre-formed carboxymethyl lysine-enriched advanced glycation end product formation using BSA and glyoxylic acid assessed as increase in primary amine content at 400 uM after 24 hrs by TNBSA assay relative to BSA alone
How it was run: (§2)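 CML-enriched AGE-BSA was pre-formed from 50 mg/mL BSA and 25 mM glyoxylic acid with sodium cyanoborohydride over 48 h, then purified by dialysis. The glycated protein was exposed to 2-AIs for 24 h. Free primary amines were quantified by TNBSA and compared with untreated CML-BSA. DMSO and PBS served as vehicle controls, with aminoguanidine as reference.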

[4] = Induction of breaking of pre-formed carboxymethyl lysine-enriched advanced glycation end product formation using BSA and glyoxylic acid assessed as increase in primary amine content at 400 uM after 24 hrs by TNBSA assay relative to pre-formed CML-enriched AGE; how it was run: as §2
[5] = Inhibition of advanced glycation end product formation assessed as protection of reactive primary amines by measuring increase in primary amine level at 100 uM incubated for 7 days using BSA and glycolaldehyde by TNBSA assay relative to control BSA; assay type: physicochemical; parameters: scale not given: the % may be the effect or the level left; details: 168 h; how it was run: as §1
[6] = Inhibition of advanced glycation end product formation assessed as protection of reactive primary amines by measuring primary amine reduction using BSA and glycolaldehyde by TNBSA assay; assay type: physicochemical; parameters: scale not given: the % may be the effect or the level left; how it was run: as §1
[7] = Induction of breaking of pre-formed advanced glycation end product formation using BSA assessed as restoration of glycated -BSA primary amine content after 24 hrs by TNBSA assay
[8] = Inhibition of advanced glycation end product formation using BSA and glycolaldehyde at 40 uM by standard fluorescence based assay; assay type: physicochemical
[9] = Inhibition of advanced glycation end product formation using BSA and glycolaldehyde at 400 uM by standard fluorescence based assay; assay type: physicochemical

Row | Structure (SMILES) | Activity [1] | inhibition (INH) [2] | Activity [3] | Activity [4] | other results
1 | NCCCc1c[nH]c(N)n1 | 79.4% | Active | 67.5% | 110% | –
2 | N=C(N)NN | inactive | – | inactive | inactive | –
3 | NCCCCc1c[nH]c(N)n1 | 64.5% | Active | 52.5% | 97.9% | Activity [5]: 44.6%
4 | Nc1nc(CCCCc2c[nH]c(N)n2)c[nH]1 | – | Active | – | – | Activity [6]: 3.6%; Activity [7]: 78.9%; inhibition (INH) [8]: 5.6%; inhibition (INH) [9]: 44.6%
5 | Nc1nc(Cc2ccc(O)cc2)c[nH]1 | – | Active | – | – | –
6 | Nc1nc(Cc2c[nH]c3ccccc23)c[nH]1 | – | Active | – | – | –
7 | Nc1nc(Cc2c[nH]cn2)c[nH]1 | – | Active | – | – | –
8 | N=C(N)NCCCc1c[nH]c(N)n1 | – | Active | – | – | –
